Measurements taken from ChEMBL document CHEMBL1124286, “(R)-(-)-10-methyl-11-hydroxyaporphine: a highly selective serotonergic agonist” (1988).

Key:
Rattus norvegicus [1] = species on record: Rattus norvegicus; experiment: Influence on 5-hydroxy tryptamine (5-HT) concentration in amygdala region of brain; type: functional, organism-based
Outline: (§1)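 Male Sprague-Dawley rats (150-250 g) given 4 mg/kg sc; killed 30 min later. Brain regions dissected, weighed, homogenized in 0.01 N HClO4, kept on ice 15 min, centrifuged 13000g 2 min. Supernatant analysed by HPLC with electrochemical detection: C-18 reverse-phase column, 0.1 M sodium phosphate mobile phase with EDTA, octanesulfonic acid, 10% MeOH, pH 3.8; glassy carbon electrode at +0.65. Compared with untreated controls by ANOVA and multiple regression.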

Rattus norvegicus [2] = species on record: Rattus norvegicus; experiment: Influence on 5-hydroxy tryptamine (5-HT) concentration in caudate region of brain; type: functional, organism-based; outline: as §1
Rattus norvegicus [3] = species on record: Rattus norvegicus; experiment: Influence on 5-hydroxy tryptamine (5-HT) concentration in frontal cortex region of brain; type: functional, organism-based; outline: as §1
Rattus norvegicus [4] = species on record: Rattus norvegicus; experiment: Influence on 5-hydroxy tryptamine (5-HT) concentration in hippocampus region of brain; type: functional, organism-based; outline: as §1
Rattus norvegicus [5] = species on record: Rattus norvegicus; experiment: Influence on 5-hydroxy tryptamine (5-HT) concentration in hypothalamus region of brain; type: functional, organism-based; outline: as §1
Rattus norvegicus [6] = species on record: Rattus norvegicus; experiment: Influence on 5-hydroxy tryptamine (5-HT) concentration in olfactory tubercle region of brain; type: functional, organism-based; outline: as §1
Rattus norvegicus [7] = species on record: Rattus norvegicus; experiment: Influence on 5-hydroxy tryptamine (5-HT) concentration in parietal cortex region of brain; type: functional, organism-based; outline: as §1
Rattus norvegicus [8] = species on record: Rattus norvegicus; experiment: Influence on 5-hydroxy tryptamine (5-HT) concentration in septum region of brain; type: functional, organism-based; outline: as §1
Rattus norvegicus [9] = species on record: Rattus norvegicus; experiment: Influence on 5-hydroxyindoleacetic acid (5-HIAA) concentration in caudate region of brain; type: functional, organism-based; outline: as §1
Rattus norvegicus [10] = species on record: Rattus norvegicus; experiment: Influence on 5-hydroxyindoleacetic acid (5-HIAA) concentration in frontal cortex region of brain; type: functional, organism-based; outline: as §1
Rattus norvegicus [11] = species on record: Rattus norvegicus; experiment: Influence on 5-hydroxyindoleacetic acid (5-HIAA) concentration in hippocampus region of brain; type: functional, organism-based; outline: as §1
Rattus norvegicus [12] = species on record: Rattus norvegicus; experiment: Influence on 5-hydroxyindoleacetic acid (5-HIAA) concentration in hypothalamus region of brain; type: functional, organism-based; outline: as §1
Rattus norvegicus [13] = species on record: Rattus norvegicus; experiment: Influence on 5-hydroxyindoleacetic acid (5-HIAA) concentration in parietal cortex region of brain; type: functional, organism-based; outline: as §1
Rattus norvegicus [14] = species on record: Rattus norvegicus; experiment: Influence on 5-hydroxyindoleacetic acid (5-HIAA) concentration in septum region of brain; type: functional, organism-based; outline: as §1
Rattus norvegicus [15] = species on record: Rattus norvegicus; experiment: Influence on 5-hydroxyindoleacetic acid (5-HIAA)concentration in amygdala region of brain; type: functional, organism-based; outline: as §1
[16] = Ratio of 5-HT concentration to 5-HIAA concentration in amygdala region of brain; type: functional; outline: as §1
[17] = Ratio of 5-HT concentration to 5-HIAA concentration in frontal cortex region of brain; type: functional; outline: as §1
[18] = Ratio of 5-HT concentration to 5-HIAA concentration in hippocampus region of brain; type: functional; outline: as §1
[19] = Ratio of 5-HT concentration to 5-HIAA concentration in hypothalamus region of brain; type: functional; outline: as §1
[20] = Ratio of 5-HT concentration to 5-HIAA concentration in olfactory tubercle region of brain; type: functional; outline: as §1
[21] = Ratio of 5-HT concentration to 5-HIAA concentration in parietal cortex region of brain; type: functional; outline: as §1
[22] = Ratio of 5-HT concentration to 5-HIAA concentration in septum region of brain; type: functional; outline: as §1
[23] = Ratio of 5-HT concentration to 5-HIAA concentration in caudate region of brain; type: functional; outline: as §1
Rattus norvegicus [24] = species on record: Rattus norvegicus; experiment: Influence on 5-hydroxyindoleacetic acid (5-HIAA) concentration in olfactory tubercle region of brain; type: functional, organism-based; outline: as §1

What does the source list for `CCCN(CCC)C1CCc2cccc(O)c2C1` (centres undefined) [8-OH-DPAT]?
Concentration (Rattus norvegicus [1]): 4.9 nM/g; Concentration (Rattus norvegicus [2]): 3.6 nM/g; Concentration (Rattus norvegicus [3]): 4.2 nM/g; Concentration (Rattus norvegicus [4]): 4.2 nM/g; Concentration (Rattus norvegicus [5]): 7.1 nM/g; Concentration (Rattus norvegicus [6]): 8.3 nM/g; Concentration (Rattus norvegicus [7]): 3.1 nM/g; Concentration (Rattus norvegicus [8]): 4.5 nM/g; Concentration (Rattus norvegicus [9]): 2.6 nM/g; Concentration (Rattus norvegicus [10]): 0.8 nM/g; Concentration (Rattus norvegicus [11]): 1.7 nM/g; Concentration (Rattus norvegicus [12]): 1.9 nM/g; Concentration (Rattus norvegicus [13]): 0.8 nM/g; Concentration (Rattus norvegicus [14]): 1.5 nM/g; Concentration (Rattus norvegicus [15]): 1 nM/g; Ratio [16]: 5.8; Ratio [17]: 5.8; Ratio [18]: 2.5; Ratio [19]: 3.9; Ratio [20]: 5.9; Ratio [21]: 4.1; Ratio [22]: 3; Ratio [23]: 1.5; Concentration (Rattus norvegicus [24]): 1.4 nM/g
